Calls of active or inactive are those of the source. The calls are words filed in the database; no cut-off is given here.
Key:
[1] = system: Rattus norvegicus; assay: Antiosteoporotic activity in rat assessed as increase of serum parathyroid hormone level at 30 mg/kg, po after 15 to 30 mins relative to control; format: functional
Outline: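 Rats (n = 5) dosed orally. Serum PTH 1−34 measured, and the peak increase (Δ), taken at 15 or 30 min after dosing, compared with levels in vehicle-treated control rats.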

[2] = biological target: T1, Extracellular calcium-sensing receptor (Homo sapiens, UniProt P41180); assay: Antagonist activity at human CaSR expressed in rat PC12h cells by reporter gene assay; format: functional, cell-based, PC-12
T1 sequence (P41180 whole entry): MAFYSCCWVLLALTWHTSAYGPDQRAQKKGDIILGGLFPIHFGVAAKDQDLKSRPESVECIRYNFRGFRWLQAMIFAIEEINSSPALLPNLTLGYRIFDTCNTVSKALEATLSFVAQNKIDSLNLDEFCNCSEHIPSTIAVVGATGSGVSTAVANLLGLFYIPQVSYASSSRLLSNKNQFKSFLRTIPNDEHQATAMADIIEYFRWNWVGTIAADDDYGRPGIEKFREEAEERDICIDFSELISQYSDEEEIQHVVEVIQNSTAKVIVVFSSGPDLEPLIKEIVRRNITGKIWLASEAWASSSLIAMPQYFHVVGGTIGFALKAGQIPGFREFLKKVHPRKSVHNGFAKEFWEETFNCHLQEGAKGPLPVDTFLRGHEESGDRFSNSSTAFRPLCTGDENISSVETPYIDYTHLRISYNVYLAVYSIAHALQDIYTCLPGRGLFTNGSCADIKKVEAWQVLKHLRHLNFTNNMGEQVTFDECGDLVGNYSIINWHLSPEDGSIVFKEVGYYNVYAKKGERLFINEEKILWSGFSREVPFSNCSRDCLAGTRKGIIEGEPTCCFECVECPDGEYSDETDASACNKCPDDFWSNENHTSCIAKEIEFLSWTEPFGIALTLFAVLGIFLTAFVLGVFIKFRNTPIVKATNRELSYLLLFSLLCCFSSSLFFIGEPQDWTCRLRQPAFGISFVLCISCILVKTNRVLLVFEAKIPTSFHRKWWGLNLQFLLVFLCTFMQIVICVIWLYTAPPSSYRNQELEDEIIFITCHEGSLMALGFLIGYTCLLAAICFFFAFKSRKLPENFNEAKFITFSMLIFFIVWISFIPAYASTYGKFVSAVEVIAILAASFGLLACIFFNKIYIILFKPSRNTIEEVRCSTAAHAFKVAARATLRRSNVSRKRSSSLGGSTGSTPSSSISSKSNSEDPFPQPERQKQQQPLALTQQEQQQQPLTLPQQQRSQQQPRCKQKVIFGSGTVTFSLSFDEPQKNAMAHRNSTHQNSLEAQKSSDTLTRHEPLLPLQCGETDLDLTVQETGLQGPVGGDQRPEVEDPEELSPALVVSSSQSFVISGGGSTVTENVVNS
Outline: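 Human CaSR antagonism measured by reporter gene assay in PC12h cells. Values are means of three experiments.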

[3] = biological target: Cytochrome P450 2D6 (Homo sapiens, UniProt P10635); assay: Inhibition of CYP2D6; format: ADME
[4] = system: Rattus norvegicus; assay: Antiosteoporotic activity in rat assessed as increase of serum parathyroid hormone level at 3 mg/kg, po after 15 to 30 mins relative to control; format: functional
Outline: (§1)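 Rats (n = 5) dosed orally. Serum PTH 1−34 peak increase (Δ) measured at 15 or 30 min and compared with vehicle-treated controls. Scored against the peak given by a 30 mg/kg oral reference aminopropandiol calcilytic: ++ >80%, + 50−80%, below that <50%.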

[5] = system: Rattus norvegicus; assay: Antiosteoporotic activity in rat assessed as increase of serum parathyroid hormone level at 1 mg/kg, po after 15 to 30 mins relative to control; format: functional; outline: as §1
[6] = system: Rattus norvegicus; assay: Antiosteoporotic activity in rat assessed as increase of serum parathyroid hormone level at 10 mg/kg, po after 15 to 30 mins relative to control; format: functional; outline: as §1
[7] = system: Rattus norvegicus; assay: Antiosteoporotic activity in rat assessed as increase of serum parathyroid hormone level at 3 mg/kg, po after 15 mins; format: functional, organism-based; parameters: dose 3 mg/kg
Outline: (§2)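 Time course in rats (n = 5) after oral dosing of the hemisulfate salt. Serum PTH 1−34 levels followed over time, expressed as mean ± standard deviation.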

[8] = system: Rattus norvegicus; assay: Antiosteoporotic activity in po dosed rat assessed as increase of serum parathyroid hormone level after 15 to 30 mins; format: functional, organism-based; outline: as §1
[9] = system: Rattus norvegicus; assay: Antiosteoporotic activity in rat assessed as increase of serum parathyroid hormone level at 3 mg/kg, po after 2 hrs; format: functional, organism-based; parameters: dose 3 mg/kg; outline: as §2
[10] = Tmax in rat at 1 mg/kg, po; format: ADME, organism-based; parameters: dose 1 mg/kg, route oral; settings: in vivo
[11] = Cmax in rat at 1 mg/kg, po; format: ADME, organism-based; parameters: dose 1 mg/kg, route oral; settings: in vivo
[12] = Half life in rat at 1 mg/kg, po; format: ADME, organism-based; parameters: dose 1 mg/kg, route oral; settings: in vivo
[13] = Oral bioavailability in rat at 1 mg/kg; format: ADME, organism-based; settings: in vivo, read-out: Activity
[14] = biological target: Beta-2 adrenergic receptor (Homo sapiens, UniProt P07550); assay: Inhibition of beta2 adrenergic receptor
[15] = Inhibition of alpha2 adrenergic receptor up to 10 uM
[16] = biological target: D(1A) dopamine receptor (Homo sapiens) (UniProt P21728); assay: Inhibition of dopamine D1 receptor up to 10 uM
[17] = Inhibition of serotonin receptor up to 10 uM

Sequence of Cytochrome P450 2D6 (P10635 whole entry): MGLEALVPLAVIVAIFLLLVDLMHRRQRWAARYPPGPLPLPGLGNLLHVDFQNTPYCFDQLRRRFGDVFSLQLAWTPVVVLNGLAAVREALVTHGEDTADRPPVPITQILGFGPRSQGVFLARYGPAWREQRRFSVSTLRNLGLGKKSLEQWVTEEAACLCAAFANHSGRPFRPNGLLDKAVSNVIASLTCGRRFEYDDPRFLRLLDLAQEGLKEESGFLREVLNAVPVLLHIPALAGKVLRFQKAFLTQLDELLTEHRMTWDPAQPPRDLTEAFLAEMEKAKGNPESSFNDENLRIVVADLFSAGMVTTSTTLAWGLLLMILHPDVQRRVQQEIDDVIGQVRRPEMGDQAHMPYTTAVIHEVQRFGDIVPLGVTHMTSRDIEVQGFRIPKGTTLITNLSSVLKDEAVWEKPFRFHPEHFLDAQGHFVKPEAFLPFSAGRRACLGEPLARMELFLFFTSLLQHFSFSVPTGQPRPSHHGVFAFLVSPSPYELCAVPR
Sequence of D(1A) dopamine receptor (Homo sapiens) (P21728 whole entry): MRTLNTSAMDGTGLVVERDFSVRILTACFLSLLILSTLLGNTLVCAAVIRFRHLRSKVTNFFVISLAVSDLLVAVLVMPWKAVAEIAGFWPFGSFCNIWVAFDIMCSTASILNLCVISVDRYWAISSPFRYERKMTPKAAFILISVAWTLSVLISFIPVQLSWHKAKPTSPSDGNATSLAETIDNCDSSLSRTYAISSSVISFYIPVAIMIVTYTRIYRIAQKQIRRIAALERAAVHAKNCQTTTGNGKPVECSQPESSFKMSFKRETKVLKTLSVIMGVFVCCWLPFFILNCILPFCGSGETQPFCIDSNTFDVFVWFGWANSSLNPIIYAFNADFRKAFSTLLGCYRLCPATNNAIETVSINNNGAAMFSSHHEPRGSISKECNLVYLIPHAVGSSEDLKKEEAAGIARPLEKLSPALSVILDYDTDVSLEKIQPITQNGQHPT
Sequence of Beta-2 adrenergic receptor (P07550 whole entry): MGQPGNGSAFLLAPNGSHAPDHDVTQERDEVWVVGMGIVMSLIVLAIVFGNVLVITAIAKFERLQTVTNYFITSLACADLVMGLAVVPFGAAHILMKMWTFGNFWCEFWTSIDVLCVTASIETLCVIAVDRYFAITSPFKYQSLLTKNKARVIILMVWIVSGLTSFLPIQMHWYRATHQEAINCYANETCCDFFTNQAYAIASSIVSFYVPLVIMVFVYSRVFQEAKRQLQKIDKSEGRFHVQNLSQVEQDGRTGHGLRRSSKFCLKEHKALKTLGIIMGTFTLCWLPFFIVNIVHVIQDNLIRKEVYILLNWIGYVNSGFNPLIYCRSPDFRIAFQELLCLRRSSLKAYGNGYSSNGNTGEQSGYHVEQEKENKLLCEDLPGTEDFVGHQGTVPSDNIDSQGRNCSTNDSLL

| SMILES | IC50 [2] [nM] | IC50 [3] [nM] | Activity [4] [%] | other results |
| --- | --- | --- | --- | --- |
| Cc1ccccc1[C@H](OC[C@H](O)CNC(C)(C)Cc1ccc2ccccc2c1)C1CC1 |  |  |  | fold change (FC) [1]: 2 |
| C[C@@H](OC[C@H](O)CNC(C)(C)Cc1ccc2ccccc2c1)c1ccccc1CC(=O)O | 2200 |  |  |  |
| C[C@@H](OC[C@H](O)CNC(C)(C)Cc1ccc2ccccc2c1)c1ccccc1CCC(=O)O | 24 |  | 50 |  |
| C[C@@H](OC[C@H](O)CNC(C)(C)Cc1ccc(Cl)c(F)c1)c1ccccc1-c1ccc(C(=O)O)cc1 | 23 |  | >80 | Activity [5]: 50% |
| CC(C)(Cc1ccc2ccccc2c1)NC[C@@H](O)COC(c1ccccc1C(=O)O)C1CC1 (mixture of isomers) | > 3000 | > 10000 |  |  |
| CC(C)(Cc1ccc2ccccc2c1)NC[C@@H](O)COC(c1cccc(C(=O)O)c1)C1CC1 (mixture of isomers) | 960 | > 10000 |  |  |
| CC(C)(Cc1ccc2ccccc2c1)NC[C@@H](O)COC(c1ccc(C(=O)O)cc1)C1CC1 (mixture of isomers) | > 3000 |  |  |  |
| CC(OC[C@H](O)CNC(C)(C)Cc1ccc2ccccc2c1)c1ccccc1C(=O)O (mixture of isomers) | > 3000 |  |  |  |
| CC(OC[C@H](O)CNC(C)(C)Cc1ccc2ccccc2c1)c1ccc(-c2ccc(C(=O)O)cc2)cc1 (mixture of isomers) | 1500 |  |  |  |
| CC(OC[C@H](O)CNC(C)(C)Cc1ccc2ccccc2c1)c1cccc(-c2ccc(C(=O)O)cc2)c1 (mixture of isomers) | 18 |  |  |  |

Further molecules by falling IC50 [2], results first:

| IC50 [2] [nM] | IC50 [3] [nM] | SMILES | Activity [4] [%] | other results |
| --- | --- | --- | --- | --- |
| 18 | 1200 | CC(C)(Cc1ccc2ccccc2c1)NC[C@@H](O)CO[C@@H](c1ccccc1CO)C1CC1 |  |  |
| 12 | 11000 | Cc1cc(-c2ccccc2[C@@H](C)OC[C@H](O)CNC(C)(C)Cc2ccc(Cl)c(F)c2)ccc1C(=O)O [ENCALERET] | >80 | Activity [5]: >80%; Activity [6]: >80%; Activity [7]: Active; Activity [8]: Dose-dependent effect; Activity [9]: inactive; Tmax [10]: 0.5 h; Cmax [11]: 475 ng/mL; half-life [12]: 1.8 h; bioavailability [13]: 64%; IC50 [14]: 1700 nM; Activity [15]: inactive; Activity [16]: inactive; Activity [17]: inactive |
| 11 |  | CC(OC[C@H](O)CNC(C)(C)Cc1ccc2ccccc2c1)c1ccccc1-c1ccc(C(=O)O)cc1 (mixture of isomers) |  |  |
| 5 |  | Cc1cc(-c2ccccc2[C@@H](C)OC[C@H](O)CNC(C)(C)Cc2ccc3ccccc3c2)ccc1C(=O)O | >80 | Activity [5]: <50% |
| 4 | > 10000 | C[C@@H](OC[C@H](O)CNC(C)(C)Cc1ccc2ccccc2c1)c1ccccc1-c1ccc(C(=O)O)cc1 | 50 | Activity [5]: <50%; Activity [6]: >80% |
